According to ChEMBL document CHEMBL1128436, “Synthesis and biological evaluation of a new series of sterols as potential hypocholesterolemic agents” (1995):
The source made the active and inactive calls. The calls are words filed in the database; no cut-off is given here.

Legend:
[1] = biological target: Low-density lipoprotein receptor (Homo sapiens) (UniProt P01130); experiment: Capability of derepressing the transcription of human Low density lipoprotein receptor promoter in the presence of 25-hydroxycholesterol in CHO cells by luciferase assay; NA= Not active within the test range 0-20 ug/mL; type: cell-based
Chain of Low-density lipoprotein receptor (Homo sapiens) (P01130 whole entry, the tested form may be a part): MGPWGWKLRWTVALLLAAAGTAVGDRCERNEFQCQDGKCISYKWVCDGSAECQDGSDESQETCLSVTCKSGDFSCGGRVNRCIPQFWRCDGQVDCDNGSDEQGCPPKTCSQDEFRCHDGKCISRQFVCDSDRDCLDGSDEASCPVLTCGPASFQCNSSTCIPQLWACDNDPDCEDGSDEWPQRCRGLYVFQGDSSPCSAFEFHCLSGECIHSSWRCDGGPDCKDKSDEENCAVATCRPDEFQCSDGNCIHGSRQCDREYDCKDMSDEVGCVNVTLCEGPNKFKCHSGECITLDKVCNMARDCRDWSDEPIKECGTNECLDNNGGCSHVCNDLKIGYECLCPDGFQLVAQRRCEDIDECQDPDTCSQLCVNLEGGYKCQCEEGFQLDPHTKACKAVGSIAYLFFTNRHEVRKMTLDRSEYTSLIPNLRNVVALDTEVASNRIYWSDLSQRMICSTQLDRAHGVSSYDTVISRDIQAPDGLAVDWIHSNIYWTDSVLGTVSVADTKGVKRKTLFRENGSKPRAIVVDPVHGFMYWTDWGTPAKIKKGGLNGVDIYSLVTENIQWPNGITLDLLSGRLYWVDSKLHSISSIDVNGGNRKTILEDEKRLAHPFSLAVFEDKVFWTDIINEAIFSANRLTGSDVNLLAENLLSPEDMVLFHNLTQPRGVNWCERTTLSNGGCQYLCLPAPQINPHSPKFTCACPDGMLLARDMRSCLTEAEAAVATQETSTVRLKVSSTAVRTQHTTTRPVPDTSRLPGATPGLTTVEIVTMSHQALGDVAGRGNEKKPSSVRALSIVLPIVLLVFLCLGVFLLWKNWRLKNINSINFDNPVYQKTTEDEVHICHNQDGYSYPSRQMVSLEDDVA
Procedure, shortened: (§1)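 Stably transfected CHO clone S27/B30 (LDL receptor promoter fused to firefly luciferase), grown to confluence (2-3 days, 37 °C, 5% CO2). Then 24 h in serum-free assay medium (DMEM/Ham's F-12 3:1, 0.5% bovine albumin) with 25-hydroxycholesterol 0.5 μg/mL plus compound at 0.30-20 μg/mL from ethanol stock, triplicate wells. Lysate luciferase peak light per μg protein (Coomassie). EC30 = concentration giving 30% rise over control. MA = % specific induction at 20 μg/mL.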

CHO = experiment: Capability of derepressing the transcription of SV40 promoter in CHO cells by luciferase assay; NA= Not active within the test range 0-20 ug/mL; type: functional, cell-based; conditions: Cricetulus griseus
Procedure, shortened: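 Counter-screen in CHO clone SV40/LN9, with luciferase driven by the SV40 promoter. Confluent monolayers were given compound at 0.30-20 μg/mL for 24 h in serum-free albumin assay medium, triplicate wells. Lysates were read for luciferase peak luminescence, normalized to lysate protein.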

[2] = biological target: Low-density lipoprotein receptor (Homo sapiens) (UniProt P01130); experiment: Capability of derepressing the transcription of human Low density lipoprotein receptor promoter in the presence of 25-hydroxycholesterol in CHO cells by luciferase assay; type: cell-based; procedure, shortened: as §1
[3] = biological target: Low-density lipoprotein receptor (Homo sapiens) (UniProt P01130); experiment: Capability of derepressing the transcription of Low density lipoprotein receptor promoter in the presence of 25-hydroxycholesterol in CHO cells measured as maximum activity at 20 ug/mL; type: cell-based; procedure, shortened: as §1
Mesocricetus auratus [4] = species: Mesocricetus auratus; experiment: Serum cholesterol level change relative to the control value (333(23)) in hamsters at a dose of 0.2% of diet for 1 week
Cricetinae gen. sp. [5] = experiment: Total serum cholesterol level with relative to the control value (333(23)) in hamsters at a dose of 0.2% of diet for 1 week; type: functional, Cricetulus griseus
Mesocricetus auratus [6] = species: Mesocricetus auratus; experiment: Serum cholesterol level change relative to the control value (366(24)) in hamsters at a dose of 0.2% of diet for 1 week
Cricetinae gen. sp. [7] = experiment: Total serum cholesterol level with relative to the control value (366(24)) in hamsters at a dose of 0.2% of diet for 1 week; type: functional, Cricetulus griseus

| Compound | EC30 [1] | EC30 [2] [µM] | MA [3] [%] | other results |
| --- | --- | --- | --- | --- |
| C=CC[C@@H]1C[C@@]2(C)C(CC[C@H]3[C@@H]4CC[C@H]([C@H](C)CCCC(C)C)[C@@]4(C)CC[C@@H]32)[C@H](CC=C)[C@@H]1O (stereo not given in full) | inactive | – | – | – |
| CC(C)CCC[C@@H](C)[C@H]1CC[C@H]2[C@@H]3CCC4[C@H](Cc5ccc(C=O)cc5)[C@H](O)CC[C@]4(C)[C@H]3CC[C@]12C (stereo not given in full) | inactive | – | – | – |
| C#CC[C@H]1C2CC[C@H]3[C@@H]4CC[C@H]([C@H](C)CCCC(C)C)[C@@]4(C)CC[C@@H]3[C@@]2(C)CC[C@H]1O (stereo not given in full) | inactive | – | – | – |
| CC(C)CCC[C@@H](C)[C@H]1CC[C@H]2[C@@H]3CCC4[C@H](Cc5ccccc5F)[C@H](O)CC[C@]4(C)[C@H]3CC[C@]12C (stereo not given in full) | inactive | – | – | – |
| CC(C)CCC[C@@H](C)[C@H]1CC[C@H]2[C@@H]3CCC4[C@H](C/C=C/c5ccccc5)[C@H](O)CC[C@]4(C)[C@H]3CC[C@]12C (stereo not given in full) | inactive | – | – | – |
| CC(C)CCC[C@@H](C)[C@H]1CC[C@H]2[C@@H]3CCC4[C@H](Cc5ccc(C#N)cc5)[C@H](O)CC[C@]4(C)[C@H]3CC[C@]12C (stereo not given in full) | – | 9.9 | 55 | Activity (CHO): inactive |
| C=C(C)C[C@H]1C2CC[C@H]3[C@@H]4CC[C@H]([C@H](C)CC[C@@H](CC)C(C)C)[C@@]4(C)CC[C@@H]3[C@@]2(C)CC[C@H]1O (stereo not given in full) | – | 3.1 | 165 | Relative change (Mesocricetus auratus [4]): -41%; Activity (CHO): inactive; Total cholesterol (Cricetinae gen. sp. [5]): 196 mg/dL |
| CC(C)CCC[C@@H](C)[C@H]1CC[C@H]2[C@@H]3CCC4[C@H](Cc5ccc(F)cc5)[C@H](O)CC[C@]4(C)[C@H]3CC[C@]12C (stereo not given in full) | – | 17 | 80 | Activity (CHO): inactive; Relative change (Mesocricetus auratus [6]): -50%; Total cholesterol (Cricetinae gen. sp. [7]): 181 mg/dL |
| C/C=C\C[C@H]1C2CC[C@H]3[C@@H]4CC[C@H]([C@H](C)CCCC(C)C)[C@@]4(C)CC[C@@H]3[C@@]2(C)CC[C@H]1O (stereo not given in full) | – | 26 | 72 | Activity (CHO): inactive |
| C=C(C)C[C@H]1C2CC[C@H]3[C@@H]4CC[C@H]([C@H](C)CCCC(C)C)[C@@]4(C)CC[C@@H]3[C@@]2(C)CC[C@H]1O (stereo not given in full) | – | 2.8 | 124 | Activity (CHO): inactive |
| C=C[C@H]1C2CC[C@H]3[C@@H]4CC[C@H]([C@H](C)CCCC(C)C)[C@@]4(C)CC[C@@H]3[C@@]2(C)CC[C@H]1O (stereo not given in full) | inactive | – | – | – |
| C=CC[C@@H]1[C@H]2CC[C@@H]3[C@H](CC[C@]4(C)[C@@H]([C@H](C)CCCC(C)C)CC[C@@H]34)[C@@]2(C)CC[C@@H]1O | inactive | – | – | – |
| C/C=C(\C)C[C@H]1C2CC[C@H]3[C@@H]4CC[C@H]([C@H](C)CCCC(C)C)[C@@]4(C)CC[C@@H]3[C@@]2(C)CC[C@H]1O (stereo not given in full) | – | 18 | 72 | Activity (CHO): inactive |
| CC(C)CCC[C@@H](C)[C@H]1CC[C@H]2[C@@H]3CCC4[C@H](Cc5ccc(Cl)c(Cl)c5)[C@H](O)CC[C@]4(C)[C@H]3CC[C@]12C (stereo not given in full) | inactive | – | – | – |
| C=CC[C@@H]1C[C@H]2[C@@H]3CC[C@H]([C@H](C)CCCC(C)C)[C@@]3(C)CC[C@@H]2[C@@]2(C)CC[C@@H](O)CC12 (stereo not given in full) | inactive | – | – | – |
| C=C(Cl)C[C@H]1C2CC[C@H]3[C@@H]4CC[C@H]([C@H](C)CCCC(C)C)[C@@]4(C)CC[C@@H]3[C@@]2(C)CC[C@@H]1O (stereo not given in full) | inactive | – | – | – |
| CC(C)=CC[C@H]1C2CC[C@H]3[C@@H]4CC[C@H]([C@H](C)CCCC(C)C)[C@@]4(C)CC[C@@H]3[C@@]2(C)CC[C@H]1O (stereo not given in full) | inactive | – | – | – |
| CC(C)CCC[C@@H](C)[C@H]1CC[C@H]2[C@@H]3CCC4[C@H](Cc5cccc(F)c5)[C@H](O)CC[C@]4(C)[C@H]3CC[C@]12C (stereo not given in full) | inactive | – | – | – |
| CC(C)CCC[C@@H](C)[C@H]1CC[C@H]2[C@@H]3CC[C@H]4[C@H](Cc5ccccc5)C(=O)CC[C@]4(C)[C@H]3CC[C@]12C | – | – | – | Relative change (Mesocricetus auratus [6]): -15%; Total cholesterol (Cricetinae gen. sp. [7]): 312 mg/dL |
| CC(C)CCC[C@@H](C)[C@H]1CC[C@H]2[C@@H]3CCC4[C@H](Cc5ccc(F)cc5F)[C@H](O)CC[C@]4(C)[C@H]3CC[C@]12C (stereo not given in full) | inactive | – | – | – |

| Compound | EC30 [1] | EC30 [2] [µM] | MA [3] [%] | other results |
| --- | --- | --- | --- | --- |
| COC(=O)c1ccc(C[C@H]2C3CC[C@H]4[C@@H]5CC[C@H]([C@H](C)CCCC(C)C)[C@@]5(C)CC[C@@H]4[C@@]3(C)CC[C@H]2O)cc1 (stereo not given in full) | – | 14 | 48 | Activity (CHO): inactive |
| C=CC[C@H]1C[C@H]2[C@@H]3CC[C@H]([C@H](C)CCCC(C)C)[C@@]3(C)CC[C@@H]2[C@@]2(C)CC[C@@H](O)CC12 (stereo not given in full) | inactive | – | – | – |
| CC(C)CCC[C@@H](C)[C@H]1CC[C@H]2[C@@H]3CCC4[C@H](Cc5cccc(F)c5F)[C@H](O)CC[C@]4(C)[C@H]3CC[C@]12C (stereo not given in full) | inactive | – | – | – |
| CC(C)CCC[C@@H](C)[C@H]1CC[C@H]2[C@@H]3CCC4[C@H](Cc5ccc(Cl)cc5)[C@H](O)CC[C@]4(C)[C@H]3CC[C@]12C (stereo not given in full) | – | 42 | 63 | Activity (CHO): inactive |
| CC(C)CCC[C@@H](C)[C@H]1CC[C@H]2[C@@H]3CCC4[C@H](Cc5cccc(I)c5)[C@H](O)CC[C@]4(C)[C@H]3CC[C@]12C (stereo not given in full) | – | – | – | MA [1]: inactive |
| CC(C)CCC[C@@H](C)[C@H]1CC[C@H]2[C@@H]3CCC4[C@H](C/C=C/CO)[C@H](O)CC[C@]4(C)[C@H]3CC[C@]12C (stereo not given in full) | inactive | – | – | – |
| CC(C)CCC[C@@H](C)[C@H]1CC[C@H]2[C@@H]3CCC4[C@H](Cc5ccc(C(=O)O)cc5)[C@H](O)CC[C@]4(C)[C@H]3CC[C@]12C (stereo not given in full) | inactive | – | – | – |
| CC(C)CCC[C@@H](C)[C@H]1CC[C@H]2[C@@H]3CCC4[C@H](Cc5ccc(C(F)(F)F)cc5)[C@H](O)CC[C@]4(C)[C@H]3CC[C@]12C (stereo not given in full) | – | 12 | 58 | Activity (CHO): inactive |
| CCCC[C@H]1C2CC[C@H]3[C@@H]4CC[C@H]([C@H](C)CCCC(C)C)[C@@]4(C)CC[C@@H]3[C@@]2(C)CC[C@H]1O (stereo not given in full) | – | 20 | 88 | Activity (CHO): inactive |
| CC/C=C/C[C@H]1C2CC[C@H]3[C@@H]4CC[C@H]([C@H](C)CCCC(C)C)[C@@]4(C)CC[C@@H]3[C@@]2(C)CC[C@H]1O (stereo not given in full) | inactive | – | – | – |
| C=CC[C@H]1[C@H](O)CC[C@@]2(C)[C@@H]1CC[C@@H]1[C@@H]2CC[C@]2(C)[C@@H]([C@H](C)CCCC(C)C)CC[C@@H]12 | inactive | – | – | – |
| CC(C)CCC[C@@H](C)[C@H]1CC[C@H]2[C@@H]3CCC4[C@H](Cc5ccc(CO)cc5)[C@H](O)CC[C@]4(C)[C@H]3CC[C@]12C (stereo not given in full) | inactive | – | – | – |
| CC(C)CCC[C@@H](C)[C@H]1CC[C@H]2[C@@H]3CC[C@H]4CC(=O)CC[C@]4(C)[C@H]3CC[C@]12C | inactive | – | – | – |
| COc1ccc(C[C@H]2C3CC[C@H]4[C@@H]5CC[C@H]([C@H](C)CCCC(C)C)[C@@]5(C)CC[C@@H]4[C@@]3(C)CC[C@H]2O)cc1 (stereo not given in full) | inactive | – | – | – |
| C=CC[C@@H]1C(=O)CC[C@]2(C)[C@H]3CC[C@]4(C)[C@@H]([C@H](C)CCCC(C)C)CC[C@H]4[C@@H]3CC[C@@H]12 | inactive | – | – | Relative change (Mesocricetus auratus [6]): -27%; Total cholesterol (Cricetinae gen. sp. [7]): 267 mg/dL |
| CC(C)CCC[C@@H](C)[C@H]1CC[C@H]2[C@@H]3CCC4[C@H](Cc5ccc(OCc6ccccc6)cc5)[C@H](O)CC[C@]4(C)[C@H]3CC[C@]12C (stereo not given in full) | inactive | – | – | – |
| C=CC[C@H]1C2CC[C@H]3[C@@H]4CC[C@H]([C@H](C)CCCC(C)(C)O)[C@@]4(C)CC[C@@H]3[C@@]2(C)CC[C@H]1O (stereo not given in full) | – | 9.4 | 111 | – |
| C=CC[C@@H]1C[C@@]2(C)C(CC[C@H]3[C@@H]4CC[C@H]([C@H](C)CCCC(C)C)[C@@]4(C)CC[C@@H]32)C[C@H]1O (stereo not given in full) | inactive | – | – | – |
| C=C(Br)C[C@H]1C2CC[C@H]3[C@@H]4CC[C@H]([C@H](C)CCCC(C)C)[C@@]4(C)CC[C@@H]3[C@@]2(C)CC[C@H]1O (stereo not given in full) | – | 3.2 | 131 | Activity (CHO): inactive |
| Cc1cccc(C[C@H]2C3CC[C@H]4[C@@H]5CC[C@H]([C@H](C)CCCC(C)C)[C@@]5(C)CC[C@@H]4[C@@]3(C)CC[C@H]2O)c1 (stereo not given in full) | inactive | – | – | – |
